From PubChem
An excerpt weighted towards active compounds, which were near 3.5% of everything screened.
PRMT1 FP inh – blocks human protein arginine methyltransferase 1 | recombinant PRMT1, activity-based probe fluorescence polarization | Q99873 | inhibition, % at 2.79 µM | hit rate 1.3% among 370,000;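 active means inhibition above about 21% made by adding two undisclosed values, limit read from the data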
TCR CD3 inh – inhibitors of human TCR-CD3 interaction | TAMRA-labeled TCR probe fluorescence, biochemical | inhibition, % at 9.4 µM | hit rate 0.37% among 360,000 | AID 651800; in the data active means inhibition above about 19%;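 further: recombinant mutant TCR 2C K166C tagged with TAMRA read by polarization; 0% = receptor in buffer alone and 100% = receptor with positive control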
HTRA1 inh – inhibitors of human serine peptidase HTRA1. Q92743. recombinant HTRA1, FP-rhodamine activity-based probe, fluorescence polarization. inhibition, % at 5.96 µM. hit rate 0.5% among 340,000; in the data active means inhibition above about 36%;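 further: 0% = enzyme with DMSO and 100% = wells lacking enzyme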
rCAG binder – r(CAG) repeat RNA binding. hit rate 1.3% among 370,000. TO-PRO-1 dye displacement fluorescence. inhibition, % at 3 µM;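 active means inhibition above the plate cutoff, the mean of all test compounds on that plate plus 3 SD, cut at about 35% in these data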;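 further: 0% = DMSO alone and 100% = 100 µM mitoxantrone as full dye displacement; higher means more dye released from RNA so lower well fluorescence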
SIAE inh – inhibitors of human sialic acid acetylesterase SIAE; SIAE FP-Rh probe binding, fluorescence polarization; inhibition, % at 9.66 µM; hit rate 0.69% among 370,000; AID 1053197;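 active means inhibition above a cutoff: mean of compounds within the control limits plus 3 SD of those, cut at about 17% in these data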;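 further: 0% = plate median of compound wells and 100% = probe without SIAE protein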
ABHD4 inh – inhibitors of mouse ABHD4. Q8VD66. purified mABHD4, FP-Rh probe fluorescence polarization. inhibition, % at 8.92 µM. hit rate 0.54% among 370,000. AID 720543;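 active means inhibition exceeding the mean over every tested compound plus 3 SD, cut at about 30% in these data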;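 further: 0% = plate median of compound wells and 100% = S159A mutant with DMSO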
Target sequence (Q8VD66 whole entry, looked up): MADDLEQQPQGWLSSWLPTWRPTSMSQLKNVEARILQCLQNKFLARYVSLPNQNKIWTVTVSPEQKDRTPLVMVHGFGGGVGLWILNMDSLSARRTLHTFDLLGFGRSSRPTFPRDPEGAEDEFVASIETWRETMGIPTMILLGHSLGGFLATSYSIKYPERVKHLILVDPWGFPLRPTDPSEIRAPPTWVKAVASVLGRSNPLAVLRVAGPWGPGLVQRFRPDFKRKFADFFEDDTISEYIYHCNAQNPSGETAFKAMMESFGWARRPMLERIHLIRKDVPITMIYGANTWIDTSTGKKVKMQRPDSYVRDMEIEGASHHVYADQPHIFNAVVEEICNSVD
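Doses – 8.92 µM, single dose · Material – wild-type mouse ABHD4 protein · Replication – single well per compound (singlicate) · Measure – percent inhibition of probe binding, normalized to plate controls · Schedule – 45 min compound pre-incubation plus 60 min probe step, 25 °C · Detection – fluorescence polarization with parallel and perpendicular emission, 525/598 nm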
An asterisk follows results filed as active.

What do the screens show for `O=C(NCC1CCCO1)c1ccc2c(c1)N(Cc1ccccc1)C(=O)CS2=O` (stereo not drawn)?
PRMT1 FP inh: 24.0*; TCR CD3 inh: 2.8; HTRA1 inh: -0.1; rCAG binder: 6.4; SIAE inh: -2.9; ABHD4 inh: 0.0

How did Cc1[nH]c2ccccc2c1/C=N/n1cnnc1 do in these assays?
PRMT1 FP inh: -3.2; TCR CD3 inh: 4.3; HTRA1 inh: -1.3; rCAG binder: 1.9; SIAE inh: 5.5; ABHD4 inh: -5.5

Results for CC(=O)OCC1=C(C(=O)O)N2C(=O)C(NC(=O)CCn3nc(C(F)(F)F)c(Br)c3C3CC3)C2SC1 (stereo not drawn) ?
PRMT1 FP inh: 24.5*; TCR CD3 inh: -1.2; HTRA1 inh: 4.3; rCAG binder: 16.6; SIAE inh: 7.3; ABHD4 inh: 9.2

Results for N#CC(C#N)=C(N)/C(C#N)=C/c1cc(O)c(O)c(O)c1 ?
PRMT1 FP inh: 19.9; TCR CD3 inh: 6.5; HTRA1 inh: 18.8; rCAG binder: 11.4; SIAE inh: -14.4; ABHD4 inh: 33.1*

Results for CC(C)(C)n1nnnc1CN(Cc1ccco1)Cc1cc2cc3c(cc2[nH]c1=O)OCO3 ?
PRMT1 FP inh: 23.6*; TCR CD3 inh: 0.3; HTRA1 inh: -5.7; rCAG binder: 4.9; SIAE inh: 1.0; ABHD4 inh: 8.3

What do the screens show for `O=S(=O)(Nc1nnc(-c2ccccc2)s1)c1ccc(Cl)cc1`?
PRMT1 FP inh: 2.9; TCR CD3 inh: 0.4; HTRA1 inh: -21.3; rCAG binder: 73.6*; SIAE inh: -8.7; ABHD4 inh: -25.3

How did CC(=O)Nc1sc(N)nc1-c1ccccc1 do in these assays?
PRMT1 FP inh: -2.6; TCR CD3 inh: 3.4; HTRA1 inh: 4.5; rCAG binder: 1.6; SIAE inh: 2.5; ABHD4 inh: -0.1

How did CCOc1cc(NC(=S)Nc2cccc(C)c2)c(OCC)cc1NC(=O)CC(C)C do in these assays?
PRMT1 FP inh: 23.9*; TCR CD3 inh: -6.3; HTRA1 inh: 1.2; rCAG binder: 1.3; SIAE inh: 8.7; ABHD4 inh: 15.5

How did O=C(COc1ccccc1)NC1C(=O)N2C(C(=O)O)=C(Cl)CSC12 (stereo not drawn) do in these assays?
PRMT1 FP inh: 24.1*; TCR CD3 inh: 11.1; HTRA1 inh: 0.1; rCAG binder: 4.7; SIAE inh: 6.0; ABHD4 inh: 11.0

What do the screens show for `Cc1cc(N/N=C/c2ccc(F)cc2)nc(NCc2ccccc2)n1`?
PRMT1 FP inh: -2.5; TCR CD3 inh: -2.9; rCAG binder: 1.9; SIAE inh: 0.2; ABHD4 inh: 7.3

Results for COc1cc(/C=C2\CCCc3c2nc2ccccc2c3C(=O)O)cc(Br)c1O ?
PRMT1 FP inh: 2.8; TCR CD3 inh: 4.7; HTRA1 inh: -15.9; rCAG binder: 2.9; SIAE inh: 1.8; ABHD4 inh: 17.9

Results for CC1CCCN(C(=O)c2ccc3ncsc3c2)C1 (stereo not drawn) ?
PRMT1 FP inh: 24.5*; TCR CD3 inh: 0.6; HTRA1 inh: 0.6; rCAG binder: 1.9; SIAE inh: 9.6; ABHD4 inh: 3.3

What do the screens show for `COc1ccc(C(=O)CSc2ccc(-c3ccco3)nn2)cc1`?
PRMT1 FP inh: 23.2*; TCR CD3 inh: 8.7; HTRA1 inh: 3.3; rCAG binder: 9.7; SIAE inh: 0.9; ABHD4 inh: 6.4

How did COc1ccc(N2C(=O)CC(N3CCOCC3)C2=O)cc1 (stereo not drawn) do in these assays?
PRMT1 FP inh: 21.3*; TCR CD3 inh: 0.8; HTRA1 inh: 9.5; rCAG binder: 2.9; SIAE inh: 0.4; ABHD4 inh: -3.1

How did O=C(O)COc1ccccc1/C=C1\SC(=S)N(/N=C/c2ccccc2O)C1=O do in these assays?
PRMT1 FP inh: 22.5*; TCR CD3 inh: -2.2; HTRA1 inh: 9.2; rCAG binder: 11.0; SIAE inh: 0.9; ABHD4 inh: 7.7

How did CCOc1ccccc1N1CCN(S(=O)(=O)c2ccc3c4c(cccc24)C(=O)N3)CC1 do in these assays?
PRMT1 FP inh: 5.4; TCR CD3 inh: -3.2; HTRA1 inh: -27.9; rCAG binder: 37.3*; SIAE inh: -12.0; ABHD4 inh: 3.6

What do the screens show for `Cc1ccc(-c2cc(-c3ccccc3)c3c(N)c(S(C)(=O)=O)sc3n2)cc1`?
PRMT1 FP inh: 17.5; TCR CD3 inh: -5.0; HTRA1 inh: -60.0; rCAG binder: 25.8; SIAE inh: -20.1; ABHD4 inh: -16.3
